The results in this text go back to ChEMBL document CHEMBL3739406, “Trisubstituted Thieno[3,2-b]pyrrole 5-Carboxamides as Potent Inhibitors of Alphaviruses” (J Med Chem, 2015).

A short description of data set [1]: Cytotoxicity against HEK293T cells assessed as cell viability at antiviral EC50 after 24 hrs by cell titer-glo luminescent cell viability assay. The data set is classed as cell-based, HEK-293T. The note with it: human, read-out: Activity. A digest of the protocol:
(§1)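 HEK 293T cells, 3 × 10⁴/well, seeded overnight, then exposed 24 h to compound (0.01–100 μM, triplicate) in DMEM pH 6.8 with 10% FBS. Viability read by CellTiter-Glo luminescence. Normalized to untreated (100%) and medium blank (0%); CC50 by five-parameter curve fit.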
On the technique in general: Cellular ATP, detected with luciferase, serves as a proxy for viable cell number.

The nature of data set [2]: Selectivity index, ratio of CC50 for HEK293T cells to EC50 for Chikungunya virus infected in HEK293T cells. The format is toxicity, cell-based, HEK-293T. The note with it: human, read-out: Ratio CC50/EC50.
The nature of data set [3]: Cytotoxicity against HEK293T cells assessed as reduction in cell viability after 24 hrs by cell titer-glo luminescent cell viability assay. The format is cell-based, HEK-293T. The note with it: human. The method in brief:
as §1

Data set [4] relates to Chikungunya virus. The data set can be described thus: Antiviral activity against wild type Chikungunya virus IMT infected in HEK293T cells assessed as inhibition of infectivity measured at 24 hrs postinfection by FITC/DAPI staining based array scan VTI HCS reader analysis. The data set is classed as functional, cell-based. The note with it: HEK-293T.
Data set [5] deals with Chikungunya virus. The data set can be described thus: Antiviral activity against Chikungunya virus infected in HEK293T cells assessed as reduction of infectivity measured at 24 hrs postinfection by gaussia luciferase reporter gene assay. The format is functional, cell-based. The note with it: HEK-293T. (In general: In a reporter assay the amount or activity of a reporter protein is the signal.)

A further data set relates to Sindbis virus. The data set can be described thus: Antiviral activity against wild type Sindbis virus infected in HEK293T cells assessed as inhibition of infectivity measured at 24 hrs postinfection by FITC/DAPI staining based array scan VTI HCS reader analysis. The format is functional, organism-based. The note with it: HEK-293T.
The test system of data set [6] is Chikungunya virus. The data set can be described thus: Antiviral activity against wild type Chikungunya virus IMT infected in HEK293T cells assessed as inhibition of capsid protein expression measured at 24 hrs postinfection by Western blot method. The format is functional, cell-based. The note with it: HEK-293T. A general note: A western blot detects proteins with antibodies after separation by electrophoresis.

The next data set deals with Onyong-nyong virus. The data set can be described thus: Antiviral activity against O'nyong-nyong virus infected in HEK293T cells assessed as inhibition of infectivity measured at 24 hrs postinfection by FITC/DAPI staining based array scan VTI HCS reader analysis. The format is functional, cell-based. The note with it: HEK-293T.
For data set [7], the system named is Chikungunya virus. The data set can be described thus: Antiviral activity against wild type Chikungunya virus IMT infected in HEK293T cells assessed as reduction of viral E1 gene expression at 2.5 uM measured at 24 hrs postinfection by qRT-PCR method relative to control. The data set is classed as functional, HEK-293T.
Data set [8] has as its system Chikungunya virus. The data set can be described thus: Antiviral activity against wild type Chikungunya virus IMT infected in HEK293T cells assessed as reduction of viral nsP1 gene expression measured at 24 hrs postinfection by qRT-PCR method. The data set is classed as functional, cell-based. The note with it: HEK-293T.
The test system of data set [9] is Chikungunya virus. The data set can be described thus: Antiviral activity against wild type Chikungunya virus IMT infected in HEK293T cells assessed as reduction of viral E1 gene expression measured at 24 hrs postinfection by qRT-PCR method. The note with it: HEK-293T. The data set is classed as functional, cell-based.
The next data set concerns HEK293. The data set can be described thus: Toxicity in HEK293T cells infected with Chikungunya virus IMT assessed as reduction in beta-actin protein expression at 0.1 to 5 uM measured at 24 hrs postinfection by Western blot method. The note with it: human, hek293, 24 h. The data set is classed as cell-based.
The subject of data set [10] is Chikungunya virus. The data set can be described thus: Antiviral activity against wild type Chikungunya virus IMT infected in HEK293T cells assessed as inhibition of E2 protein expression measured at 24 hrs postinfection by Western blot method. The format is functional, cell-based. The note with it: HEK-293T.
The subject of data set [11] is Chikungunya virus. The data set can be described thus: Antiviral activity against wild type Chikungunya virus IMT infected in HEK293T cells assessed as inhibition of nsP1 protein expression measured at 24 hrs postinfection by Western blot method. The data set is classed as functional, cell-based. The note with it: HEK-293T.
Data set [12] deals with Chikungunya virus. The data set can be described thus: Antiviral activity against wild type Chikungunya virus IMT infected in HEK293T cells assessed as inhibition of nsP3 protein expression measured at 24 hrs postinfection by Western blot method. The format is functional, cell-based. The note with it: HEK-293T.
The test system of data set [13] is Chikungunya virus. The data set can be described thus: Antiviral activity against wild type Chikungunya virus IMT infected in HEK293T cells assessed as reduction of viral nsP1 gene expression at 2.5 uM measured at 24 hrs postinfection by qRT-PCR method relative to control. The format is functional, HEK-293T.
Data set [14] has as its system Chikungunya virus. The data set can be described thus: Antiviral activity against wild type Chikungunya virus IMT infected in HEK293T cells assessed as inhibition of infectivity at 5 uM measured at 24 hrs postinfection by FITC/DAPI staining based array scan VTI HCS reader analysis. The format is functional. The note with it: HEK-293T.
For data set [15], the system named is Chikungunya virus. The data set can be described thus: Antiviral activity against wild type Chikungunya virus IMT infected in HEK293T cells assessed as inhibition of viral capsid protein at 5 uM measured at 24 hrs postinfection by Western blot method. The note with it: HEK-293T. The data set is classed as functional, cell-based.
The subject of data set [16] is Chikungunya virus. The data set can be described thus: Antiviral activity against wild type Chikungunya virus IMT infected in HEK293T cells assessed as inhibition of nsP1 protein expression at 5 uM measured at 24 hrs postinfection by Western blot method. The format is functional, cell-based. The note with it: HEK-293T.
Data set [17] has as its system Chikungunya virus. The data set can be described thus: Antiviral activity against wild type Chikungunya virus IMT infected in HEK293T cells assessed as inhibition of E2 protein expression at 5 uM measured at 24 hrs postinfection by Western blot method. The data set is classed as functional, cell-based. The note with it: HEK-293T.
For data set [18], the system named is Chikungunya virus. The data set can be described thus: Antiviral activity against wild type Chikungunya virus IMT infected in HEK293T cells assessed as inhibition of nsP3 protein expression at 5 uM measured at 24 hrs postinfection by Western blot method. The format is functional, cell-based. The note with it: HEK-293T.

Calls of active or inactive are those of the source. The rule behind the calls is not given here. Bounds are passed on as bounds.

The term CC50 denotes the concentration that lowers cell viability or growth by half. What is called EC50 is the concentration giving half of the maximal effect. In general, inhibition refers to the percentage by which the read-out fell short of the control. Take `CCCNC(=O)C1CCN(C(=O)c2cc3sc(CNC(C)c4ccccc4)cc3n2Cc2ccc(OC)cc2)CC1` (stereo not drawn): the viability at 24 h in data set [1] was over 80%. Moreover, in data set [2], the selectivity ratio came out at 4. In addition, the CC50 at 24 h in data set [3] came to 33.9 µM. For the same molecule, the EC50 was determined as 13.5 µM with Chikungunya virus [4] and 8.44 µM in the data set with Chikungunya virus [5]. Further, the inhibition entry with Chikungunya virus [4] was “Dose-dependent effect”.
In the case of `CCCNC(=O)C1CCN(C(=O)c2cc3sccc3n2Cc2ccc(OC)cc2)CC1`, the viability at 24 h in data set [1] is over 80%. Besides, in data set [2], the selectivity ratio came out at 2.7. Also, the CC50 at 24 h in [3] amounted to 18.8 µM. Besides, in the data set with Chikungunya virus [4], the EC50 turned out to be 6.55 µM and the inhibition result is “Dose-dependent effect”. Also, the EC50 in the data set on Chikungunya virus [5] turned out to be 7 µM.
Take `CCCNC(=O)C1CCN(C(=O)c2cc3sc(C#N)cc3n2Cc2ccc(OC)cc2)CC1`: the viability at 24 h in [1] is over 80%. In addition, the selectivity ratio in [2] was over 20. The CC50 at 24 h in data set [3] was over 100 µM. In addition, in the data set with Chikungunya virus [4], the EC50 is 8.23 µM and the inhibition result was “Dose-dependent effect”. Also, the EC50 with Chikungunya virus [5] was found to be 4.9 µM.
On to `CCCNC(=O)C1CCN(C(=O)c2cc3sc(Br)cc3n2Cc2ccc(OC)cc2)CC1`, for which the viability at 24 h in [1] was over 80%. The concentration for a half-maximal effect (EC50) with Sindbis virus is 1.14 µM; in the data set on Onyong-nyong virus it was 2.58 µM; with Chikungunya virus [4] it was 1.96 µM; in the data set on Chikungunya virus [5] it was 3.1 µM. For the same molecule, the inhibition result with Chikungunya virus [6], in the data set on Chikungunya virus [10], in the data set on Chikungunya virus [11], in the data set on Chikungunya virus [12] and in the data set with Chikungunya virus [4] was “Dose-dependent effect” in each case. For the same molecule, the “fold change (FC)” value in the data set with Chikungunya virus [7] and with Chikungunya virus [13] was 100 in each case. Besides, the Activity result in the data set with Chikungunya virus [8] was “Dose-dependent effect”; in the data set with Chikungunya virus [9] it was “Dose-dependent effect”; with HEK293, “Non-toxic”. For the same molecule, the selectivity ratio in data set [2] is over 32. In data set [3], the cytotoxic concentration (CC50) at 24 h is over 100 µM. Moreover, the inhibition at 5 µM in the data set on Chikungunya virus [14] was 60%.
For `CCCNC(=O)C1CCN(C(=O)c2cc3sc(-c4ccccc4)cc3n2Cc2ccc(OC)cc2)CC1`, the viability at 24 h in [1] is over 80%. Further, in data set [2], the selectivity ratio is over 26. The CC50 at 24 h in [3] is over 100 µM. In addition, the EC50 in the data set with Chikungunya virus [4] stood at 3.08 µM; with Chikungunya virus [5], 3.85 µM. For the same molecule, the inhibition result with Chikungunya virus [4] was “Dose-dependent effect”.
With `NC(=O)c1ncn([C@@H]2O[C@H](CO)[C@@H](O)[C@H]2O)n1` [RIBAVIRIN], in data set [1], the viability at 24 h was over 80%. In addition, the concentration giving a half-maximal response (EC50) in the data set with Sindbis virus was determined as 5.12 µM; with Onyong-nyong virus it was 18.4 µM; with Chikungunya virus [4], 20 µM; in the data set on Chikungunya virus [5], 13.1 µM. Moreover, the inhibition result with Chikungunya virus [15], in the data set with Chikungunya virus [16], in the data set on Chikungunya virus [17] and in the data set with Chikungunya virus [18] was “inactive” throughout. Also, in the data set with Chikungunya virus [4], the inhibition entry was “Dose-dependent effect”. Besides, in the data set on Chikungunya virus [14], the inhibition at 5 µM was determined as 10%.
As to `CCCNC(=O)C1CCN(C(=O)c2cc3sc(CO)cc3n2Cc2ccc(OC)cc2)CC1`, the viability at 24 h in data set [1] is over 80%. Further, the inhibition entry with Chikungunya virus [6], with Chikungunya virus [10], in the data set with Chikungunya virus [11], with Chikungunya virus [12] and in the data set with Chikungunya virus [4] was “Dose-dependent effect” in each case. Moreover, the Activity result is “Dose-dependent effect” in the data set with Chikungunya virus [8], “Dose-dependent effect” in the data set on Chikungunya virus [9] and “Non-toxic” with HEK293. Moreover, the selectivity ratio in data set [2] turned out to be 3.6. In data set [3], the CC50 at 24 h is 15.5 µM. Further, the EC50 with Chikungunya virus [4] was determined as 2.39 µM; in the data set on Chikungunya virus [5] it was 4.33 µM. In addition, in the data set with Chikungunya virus [14], the inhibition at 5 µM was 60%.
Regarding `CCCNC(=O)C1CCN(C(=O)c2c(Br)c3sccc3n2Cc2ccc(OC)cc2)CC1`, in data set [1], the viability at 24 h is over 80%. The selectivity ratio in [2] worked out at 4.1. The CC50 at 24 h in data set [3] stood at 31.6 µM. Also, the EC50 in the data set on Chikungunya virus [4] was found to be 14 µM; with Chikungunya virus [5] it was 7.75 µM. In addition, the inhibition result in the data set on Chikungunya virus [4] was “Dose-dependent effect”.
